“And” between values parts separate entries of the source, which are not always exact repeats. Equal entries are not always repeated.
Tested on: HEK-293T
Assay: Multiplex assay against HEK293T;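 for Population Tubulin-Different-Phenotype (%): share of the cells with healthy nuclei that show this phenotype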
Format: toxicity, cell-based
Conditions: human
In short: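 With compound added, live cells were imaged on a CQ1 microscope at 37°C and 5% CO2; staining with Hoechst33342, BioTracker Green Microtubule Cytoskeleton Dye, MitoTracker Red and Annexin V Alexa Fluor 680 had been done at seeding. The CellPathfinder machine-learning gating scheme split cells into Hoechst high-intensity objects or normal cells, normal cells into healthy, pyknosed or fragmented nuclei, and pyknosed cells into mitotic or apoptotic. The tubulin, mitochondrial-mass and membrane-permeability phenotypes are per cents of healthy-nucleus cells.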

[1] = 12 h, 10 µM, compound concentration 10 uM, replicate 1
[2] = 12 h, 10 µM, compound concentration 10 uM, replicate 2
[3] = 24 h, 10 µM, compound concentration 10 uM, replicate 1
[4] = 24 h, 10 µM, compound concentration 10 uM, replicate 2
[5] = 12 h, 1 µM, compound concentration 1 uM, replicate 1
[6] = 12 h, 1 µM, compound concentration 1 uM, replicate 2
[7] = 24 h, 1 µM, compound concentration 1 uM, replicate 1
[8] = 24 h, 1 µM, compound concentration 1 uM, replicate 2
[9] = 48 h, 1 µM, compound concentration 1 uM, replicate 1
[10] = 48 h, 1 µM, compound concentration 1 uM, replicate 2
[11] = 48 h, 10 µM, compound concentration 10 uM, replicate 1
[12] = 48 h, 10 µM, compound concentration 10 uM, replicate 2

Q: Which results are given for `CN1C(=O)c2sccc2N(C)c2nc(Nc3ccc(S(N)(=O)=O)cc3)ncc21`?
A: Population Apoptotic (%) [1]: 16% and 18%; Population Fragmented Nuclei (%) [1]: 26% and 12%; Population Healthy Nuclei (%) [1]: 60% and 76%; Population Hoechst High Intensity Objects (%) [1]: 18% and 7%; Population Membrane Permeable-Phenotype (%) [1]: 4% and 3%; Population Mitochondria Different-Phenotype (%) [1]: 4% and 2%; Population Mitotic Cells (%) [1]: 83% and 81%; Population Normal (%) [1]: 81% and 92%; Population Pyknosed Nuclei (%) [1]: 13% and 11%; Population Tubulin-Different-Phenotype (%) [1]: 0%; Total Cell Count [1]: 672 and 727; Population Apoptotic (%) [2]: 8% and 7%; Population Fragmented Nuclei (%) [2]: 8% and 4%; Population Healthy Nuclei (%) [2]: 86% and 85%; Population Hoechst High Intensity Objects (%) [2]: 1% and 2%; Population Membrane Permeable-Phenotype (%) [2]: 1% and 0%; Population Mitochondria Different-Phenotype (%) [2]: 7% and 9%; Population Mitotic Cells (%) [2]: 91% and 92%; Population Normal (%) [2]: 98% and 97%; Population Pyknosed Nuclei (%) [2]: 4% and 10%; Population Tubulin-Different-Phenotype (%) [2]: 4% and 1%; Total Cell Count [2]: 1564 and 1180; Population Apoptotic (%) [3]: 19% and 15%; Population Fragmented Nuclei (%) [3]: 14% and 20%; Population Healthy Nuclei (%) [3]: 79% and 69%; Population Membrane Permeable-Phenotype (%) [3]: 5%; Population Mitochondria Different-Phenotype (%) [3]: 2% and 3%; Population Mitotic Cells (%) [3]: 80% and 84%; Population Normal (%) [3]: 95% and 82%; Population Pyknosed Nuclei (%) [3]: 6% and 10%; Population Tubulin-Different-Phenotype (%) [3]: 1%; Total Cell Count [3]: 894 and 614; Population Apoptotic (%) [4]: 6% and 4%; Population Fragmented Nuclei (%) [4]: 25% and 12%; Population Healthy Nuclei (%) [4]: 71% and 80%; Population Hoechst High Intensity Objects (%) [4]: 2%; Population Membrane Permeable-Phenotype (%) [4]: 3% and 1%; Population Mitochondria Different-Phenotype (%) [4]: 1%; Population Mitotic Cells (%) [4]: 93% and 95%; Population Normal (%) [4]: 97%; Population Pyknosed Nuclei (%) [4]: 2% and 7%; Population Tubulin-Different-Phenotype (%) [4]: 4% and 2%; Total Cell Count [4]: 2712 and 1180

Q: Which results are given for `O=C1NCN(c2ccccc2)C12CCN(CCCOc1ccc(F)cc1)CC2` [SPIRAMIDE]?
A: Population Apoptotic (%) [5]: 41%; Population Fragmented Nuclei (%) [5]: 15%; Population Hoechst High Intensity Objects (%) [5]: 12%; Population Membrane Permeable-Phenotype (%) [5]: 4%; Population Mitochondria Different-Phenotype (%) [5]: 81%; Population Mitotic Cells (%) [5]: 58%; Population Normal (%) [5]: 87%; Population Pyknosed Nuclei (%) [5]: 45%; Population Tubulin-Different-Phenotype (%) [5]: 35%; Total Cell Count [5]: 216; Population Apoptotic (%) [6]: 11%; Population Fragmented Nuclei (%) [6]: 10%; Population Healthy Nuclei (%) [6]: 38%; Population Hoechst High Intensity Objects (%) [6]: 7%; Population Membrane Permeable-Phenotype (%) [6]: 12%; Population Mitochondria Different-Phenotype (%) [6]: 11%; Population Mitotic Cells (%) [6]: 88%; Population Normal (%) [6]: 92%; Population Pyknosed Nuclei (%) [6]: 50%; Population Tubulin-Different-Phenotype (%) [6]: 20%; Total Cell Count [6]: 179; Population Apoptotic (%) [1]: 66%; Population Fragmented Nuclei (%) [1]: 16%; Population Healthy Nuclei (%) [1]: 13%; Population Hoechst High Intensity Objects (%) [1]: 17%; Population Membrane Permeable-Phenotype (%) [1]: 0%; Population Mitochondria Different-Phenotype (%) [1]: 95%; Population Mitotic Cells (%) [1]: 33%; Population Normal (%) [1]: 82%; Population Pyknosed Nuclei (%) [1]: 70%; Population Tubulin-Different-Phenotype (%) [1]: 95%; Total Cell Count [1]: 210; Population Apoptotic (%) [2]: 19%; Population Fragmented Nuclei (%) [2]: 3%; Population Healthy Nuclei (%) [2]: 34%; Population Hoechst High Intensity Objects (%) [2]: 2%; Population Membrane Permeable-Phenotype (%) [2]: 7%; Population Mitochondria Different-Phenotype (%) [2]: 55%; Population Mitotic Cells (%) [2]: 80%; Population Normal (%) [2]: 97%; Population Pyknosed Nuclei (%) [2]: 62%; Population Tubulin-Different-Phenotype (%) [2]: 46%; Total Cell Count [2]: 194; Population Apoptotic (%) [7]: 50%; Population Fragmented Nuclei (%) [7]: 13%; Population Healthy Nuclei (%) [7]: 57%; Population Hoechst High Intensity Objects (%) [7]: 10%; Population Membrane Permeable-Phenotype (%) [7]: 0%; Population Mitochondria Different-Phenotype (%) [7]: 66%; Population Mitotic Cells (%) [7]: 50%; Population Normal (%) [7]: 89%; Population Pyknosed Nuclei (%) [7]: 28%; Population Tubulin-Different-Phenotype (%) [7]: 34%; Total Cell Count [7]: 248; Population Apoptotic (%) [8]: 6%; Population Fragmented Nuclei (%) [8]: 8%; Population Healthy Nuclei (%) [8]: 61%; Population Hoechst High Intensity Objects (%) [8]: 3%; Population Membrane Permeable-Phenotype (%) [8]: 6%; Population Mitochondria Different-Phenotype (%) [8]: 17%; Population Mitotic Cells (%) [8]: 93%; Population Normal (%) [8]: 96%; Population Pyknosed Nuclei (%) [8]: 30%; Population Tubulin-Different-Phenotype (%) [8]: 29%; Total Cell Count [8]: 207; Population Apoptotic (%) [3]: 69%; Population Fragmented Nuclei (%) [3]: 17%; Population Healthy Nuclei (%) [3]: 19%; Population Hoechst High Intensity Objects (%) [3]: 17%; Population Membrane Permeable-Phenotype (%) [3]: 5%; Population Mitochondria Different-Phenotype (%) [3]: 97%; Population Mitotic Cells (%) [3]: 30%; Population Normal (%) [3]: 82%; Population Pyknosed Nuclei (%) [3]: 62%; Population Tubulin-Different-Phenotype (%) [3]: 100%; Total Cell Count [3]: 231; Population Apoptotic (%) [4]: 21%; Population Fragmented Nuclei (%) [4]: 3%; Population Healthy Nuclei (%) [4]: 54%; Population Hoechst High Intensity Objects (%) [4]: 1%; Population Membrane Permeable-Phenotype (%) [4]: 2%; Population Mitochondria Different-Phenotype (%) [4]: 59%; Population Mitotic Cells (%) [4]: 78%; Population Normal (%) [4]: 98%; Population Pyknosed Nuclei (%) [4]: 42%; Population Tubulin-Different-Phenotype (%) [4]: 59%; Total Cell Count [4]: 256; Population Apoptotic (%) [9]: 35%; Population Fragmented Nuclei (%) [9]: 10%; Population Healthy Nuclei (%) [9]: 77%; Population Hoechst High Intensity Objects (%) [9]: 7%; Population Membrane Permeable-Phenotype (%) [9]: 1%; Population Mitochondria Different-Phenotype (%) [9]: 26%; Population Mitotic Cells (%) [9]: 64%; Population Normal (%) [9]: 92%; Population Pyknosed Nuclei (%) [9]: 12%; Population Tubulin-Different-Phenotype (%) [9]: 22%; Total Cell Count [9]: 484; Population Apoptotic (%) [10]: 8%; Population Fragmented Nuclei (%) [10]: 4%; Population Healthy Nuclei (%) [10]: 82%; Population Hoechst High Intensity Objects (%) [10]: 2%; Population Membrane Permeable-Phenotype (%) [10]: 7%; Population Mitochondria Different-Phenotype (%) [10]: 7%; Population Mitotic Cells (%) [10]: 91%; Population Normal (%) [10]: 97%; Population Pyknosed Nuclei (%) [10]: 13%; Population Tubulin-Different-Phenotype (%) [10]: 20%; Total Cell Count [10]: 363; Population Apoptotic (%) [11]: 59%; Population Fragmented Nuclei (%) [11]: 17%; Population Healthy Nuclei (%) [11]: 30%; Population Hoechst High Intensity Objects (%) [11]: 18%; Population Membrane Permeable-Phenotype (%) [11]: 0%; Population Mitochondria Different-Phenotype (%) [11]: 98%; Population Mitotic Cells (%) [11]: 40%; Population Normal (%) [11]: 81%; Population Pyknosed Nuclei (%) [11]: 51%; Population Tubulin-Different-Phenotype (%) [11]: 89%; Total Cell Count [11]: 227; Population Apoptotic (%) [12]: 21%; Population Fragmented Nuclei (%) [12]: 4%; Population Healthy Nuclei (%) [12]: 77%; Population Hoechst High Intensity Objects (%) [12]: 4%; Population Membrane Permeable-Phenotype (%) [12]: 1%; Population Mitochondria Different-Phenotype (%) [12]: 29%; Population Mitotic Cells (%) [12]: 78%; Population Normal (%) [12]: 95%; Population Pyknosed Nuclei (%) [12]: 17%; Population Tubulin-Different-Phenotype (%) [12]: 44%; Total Cell Count [12]: 383

Reference: ChEMBL document CHEMBL4689842, “EUbOPEN Chemogenomics Library wave 1” (2021)
